Source: ChEMBL document CHEMBL4837214, “Design, synthesis, and biological evaluation of novel tetrahydroprotoberberine derivatives to reduce SREBPs expression for the treatment of hyperlipidemia” (Eur J Med Chem, 2021)
Calls of active or inactive are those of the source. The rule behind the calls is not given here.

Legend:
[1] = target: T1, Sterol regulatory element-binding protein 1 (Homo sapiens) (UniProt P36956); assay: Induction of SREBP degradation in human HepG2 cells at 10 uM preincubated with cycloheximide for 1 hr followed by compound additon by Western blot analysis; format: cell-based
T1 sequence (whole entry): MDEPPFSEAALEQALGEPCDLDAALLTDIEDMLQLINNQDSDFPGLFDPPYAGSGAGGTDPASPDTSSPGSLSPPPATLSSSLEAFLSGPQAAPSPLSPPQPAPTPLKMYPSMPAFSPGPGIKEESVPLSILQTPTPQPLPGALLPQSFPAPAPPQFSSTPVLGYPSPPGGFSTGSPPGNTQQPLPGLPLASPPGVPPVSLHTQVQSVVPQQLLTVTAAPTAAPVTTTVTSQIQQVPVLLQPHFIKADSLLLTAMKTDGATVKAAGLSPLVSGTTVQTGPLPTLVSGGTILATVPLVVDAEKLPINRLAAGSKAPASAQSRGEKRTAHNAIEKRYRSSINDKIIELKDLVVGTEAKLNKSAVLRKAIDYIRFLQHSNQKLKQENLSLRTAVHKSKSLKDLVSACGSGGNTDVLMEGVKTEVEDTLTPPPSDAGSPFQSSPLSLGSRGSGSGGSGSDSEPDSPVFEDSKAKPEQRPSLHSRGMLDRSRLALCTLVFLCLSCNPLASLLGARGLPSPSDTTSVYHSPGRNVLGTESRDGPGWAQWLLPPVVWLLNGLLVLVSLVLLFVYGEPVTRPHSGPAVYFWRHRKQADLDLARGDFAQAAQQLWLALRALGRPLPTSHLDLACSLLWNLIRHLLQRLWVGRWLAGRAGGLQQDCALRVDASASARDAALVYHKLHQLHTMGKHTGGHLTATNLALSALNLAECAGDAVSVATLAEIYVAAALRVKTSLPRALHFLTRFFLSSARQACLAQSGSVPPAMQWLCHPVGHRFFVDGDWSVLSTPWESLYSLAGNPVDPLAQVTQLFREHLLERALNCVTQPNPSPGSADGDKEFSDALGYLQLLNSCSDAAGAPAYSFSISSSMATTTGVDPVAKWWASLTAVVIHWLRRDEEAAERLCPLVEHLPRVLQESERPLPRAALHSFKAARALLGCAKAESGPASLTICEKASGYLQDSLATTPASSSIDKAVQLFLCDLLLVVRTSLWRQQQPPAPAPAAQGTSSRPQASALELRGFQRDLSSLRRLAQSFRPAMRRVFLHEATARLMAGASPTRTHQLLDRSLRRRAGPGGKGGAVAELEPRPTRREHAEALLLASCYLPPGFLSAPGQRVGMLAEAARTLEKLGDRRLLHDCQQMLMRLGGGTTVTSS
Method in brief: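 HepG2 cells pretreated 1 h with cycloheximide at […]. Medium then switched to cycloheximide plus vehicle or compound at […] for varying times. SREBP decay rate followed by Western blot of lysates.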

HepG2 [2] = assay: Down regulation of intracellular TC level in human HepG2 cells at 10 uM measured after 24 hrs; format: functional, cell-based
Method in brief: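 HepG2 cells grown in six-well plates and exposed 24 h to compound at […]. Cells collected in PBS and sonicated (5 s on, 10 s off, 60 s total). Total cholesterol or triglyceride measured with a colorimetric determination kit.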

[3] = Toxicity in C57BL/6J mouse assessed as reduction in liver weight at 170 to 340 mg/kg, po measured every week for 6 weeks; format: organism-based; settings: in vivo, 1008 h, dose 170-340 mg/kg
Method in brief: (§1)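 Male C57BL/6J mice, six weeks old, fed a 45%-fat diet (HFD) for 15 weeks; chow-fed mice served as controls. Obese mice were randomized to vehicle (0.1% w/v CMC-Na) or 170 or 340 mg/kg, gavaged daily for 6 weeks while diet continued. Body weight, food intake, organ weights, serum lipids, tissue histology (H&E, Oil red O), liver SREBP blots and liver qPCR followed.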

HepG2 [4] = assay: Down regulation of precursor and mature forms of SREBP-1 protein expression in human HepG2 cells after 24 hrs by Western blotting analysis; format: functional, cell-based; settings: dose 5-80 µM
Method in brief: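 HepG2 cells treated 24 h at the indicated doses and lysed in RIPA buffer with protease inhibitors; protein quantified by BCA. Lysates run on 10% SDS-PAGE and blotted to nitrocellulose. After 5% milk block, primary antibody applied overnight at 4 °C and secondary 1 h at room temperature. β-actin served as loading reference.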

[5] = target: T1, Sterol regulatory element-binding protein 1 (Homo sapiens); assay: Induction of SREBP degradation expressed in human HEK293T cells assessed as increase in SREBP ubiquitination at 10 uM after 24 hrs by Western blot analysis; format: cell-based
Method in brief: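 293T cells seeded at 3×10⁶ per dish and transfected next day with flag-SREBP1 or flag-SREBP2 plus HA-ubiquitin. On day 2 medium replaced with DMSO or compound. On day 3 cells lysed in IP buffer and cleared at 12,000 rpm, 4 °C. Supernatant immunoprecipitated overnight at 4 °C with flag antibody or IgG. Ubiquitylated SREBPs detected by Western blot.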

[6] = Cmax in Sprague-Dawley rat at 10 mg/kg, po measured upto 24 hrs by LC-MS/MS analysis; format: ADME, organism-based; design: route oral, dose 10 mg/kg, time <=24; settings: in vivo
Method in brief: (§2)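 Six SD rats split into two groups of three, dosed 1 mg/kg IV or 10 mg/kg orally. IV blood drawn at 2, 5, 15, 30 min and 1, 2, 4, 6, 8, 12 h. Oral blood drawn at 5, 15, 30 min and 1, 2, 4, 6, 8, 12, 24 h. Serum drug measured by LC/MS/MS. Parameters are the average of three runs.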

[7] = MRT (0 to infinity) in Sprague-Dawley rat at 1 mg/kg, iv measured upto 12 hrs by LC-MS/MS analysis; format: ADME, organism-based; settings: in vivo; method in brief: as §2
[8] = Tmax in Sprague-Dawley rat at 10 mg/kg, po measured upto 24 hrs by LC-MS/MS analysis; format: ADME, organism-based; settings: in vivo; method in brief: as §2
[9] = Half life in Sprague-Dawley rat at 10 mg/kg, po measured upto 24 hrs by LC-MS/MS analysis; format: ADME, organism-based; settings: in vivo; method in brief: as §2
[10] = Clearance in Sprague-Dawley rat at 1 mg/kg, iv measured upto 12 hrs by LC-MS/MS analysis; format: ADME, organism-based; settings: in vivo; method in brief: as §2
[11] = Oral bioavailability in Sprague-Dawley rat at 10 mg/kg measured upto 24 hrs by LC-MS/MS analysis; format: ADME, organism-based; settings: in vivo; method in brief: as §2
[12] = Toxicity in high fat diet-induced C57BL/6J mouse assessed as reduction in food intake at 170 to 340 mg/kg, po measured every week for 6 weeks; format: organism-based; settings: in vivo, 1008 h, dose 170-340 mg/kg; method in brief: as §1
[13] = Toxicity in high fat diet-induced C57BL/6J mouse assessed as change in lung morphology at 170 to 340 mg/kg, po administered for 6 weeks by H and E staining-based assay; format: organism-based; settings: in vivo, 1008 h, dose 170-340 mg/kg; method in brief: as §1
Mus musculus [14] = assay: […] activity in high fat diet-induced C57BL/6J mouse assessed as reduction in Fasn mRNA level in liver at 170 to 340 mg/kg, po administered daily for 6 weeks by qRT-PCR analysis; format: functional, organism-based; settings: dose 170-340 mg/kg; method in brief: as §1
Mus musculus [15] = assay: Hypolipidemic activity in high fat diet-induced C57BL/6J mouse assessed as reduction in cell size of BAT at 170 to 340 mg/kg, po administered daily for 6 weeks by H and E staining based assay; format: functional, organism-based; settings: dose 170-340 mg/kg; method in brief: as §1

- Activity [1]: Active
- Activity [5]: Active
- Cmax [6]: 428 ng/mL
- MRT inf [7]: 3.18 h
- Tmax [8]: 6.67 h
- half-life [9]: 5.36 h
- clearance [10]: 25.8 mL/min/kg
- bioavailability [11]: 65.1%
SMILES: COc1ccc2c(c1OCC1CCCCC1)CN1CCc3cc4c(cc3C1C2)OCO4 (stereo not given)
- Activity (HepG2 [2]): Active
- Activity [3]: Toxic
- Activity (HepG2 [4]): Dose-Dependent Effect
- Activity [12]: Non-Toxic
- Activity [13]: Non-Toxic
- Activity (Mus musculus [14]): Active
- Activity (Mus musculus [15]): Active
